Test results as given in publication PMC12506886 (RSC Advances, 2025).
Where two headings read alike, the source gives them in different places.

Assays:
[1] = tested on: SW480 (human colon cancer) cells; assay: MTT antiproliferative assay, SW480 cells; type: cell-based; conditions: read-out: IC50 SW480
Procedure, shortened: (§1)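 Cancer cells were grown in RPMI 1640 with 10% FBS and 1% penicillin–streptomycin at 37 °C in humidified CO2. They were harvested with trypsin/EDTA and seeded at 8 × 10^3 cells per well. Cells were exposed to a concentration series in triplicate, with untreated wells as controls, for 72 h. MTT was then added for 4 h at 37 °C and formazan dissolved in DMSO (10 min, 37 °C, dark). Absorbance was read at 490 nm. IC50 is mean ± SD of 3–4 independent experiments.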

[2] = tested on: MRC-5 (human fetal lung fibroblast cells); assay: MTT cytotoxicity assay, MRC-5 normal cells; type: cell-based; conditions: MRC5, 72 h, read-out: IC50 MRC-5
Procedure, shortened: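 Human fetal lung fibroblasts were harvested with trypsin/EDTA and seeded at 8 × 10^3 cells per well. They were treated in triplicate with a concentration series for 72 h, with untreated wells as controls. MTT was added for 4 h at 37 °C and formazan dissolved in DMSO. Absorbance was read at 490 nm. IC50 is mean ± SD of three independent replicates.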

[3] = tested on: A549 (human lung cancer) cells; assay: MTT antiproliferative assay, A549 cells; type: cell-based; conditions: read-out: IC50 A549
Procedure, shortened: as §1

A549 cells [4] = conditions: read-out: IC50 (A549); cited from earlier work
A549 cells [5] = assay: Cell cycle analysis by PI staining and flow cytometry; type: cell-based, human; conditions: A549, 16.1 μM
Procedure, shortened: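 A549 cells (5 × 10^4) were pre-cultured for 16 h in high-glucose DMEM, then treated with 16.1 μM test compound for 24 h and 48 h. Cells were harvested with 0.25% trypsin, washed in PBS, and stained with propidium iodide plus 1 U RNase A. DNA content was measured by flow cytometry. Values are mean ± SD of three independent experiments, compared with control by one-way ANOVA and Tukey's test.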

A549 cells [6] = assay: Annexin V-FITC/PI apoptosis assay by flow cytometry; type: cell-based, human; conditions: A549, 16.1 μM
Procedure, shortened: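 A549 cells (1 × 10^5) were pre-cultured for 16 h, then exposed to 16.1 μM test compound for 24 h and 48 h. Cells were washed with PBS and 1× binding buffer, then stained with Annexin V-FITC for 15 min. After a further wash, PI was added in binding buffer and apoptosis rates were read by flow cytometry. Values are mean ± SD of three independent experiments, compared with untreated controls by one-way ANOVA and Tukey's test.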

[7] = MTT, 72 h, mean ± SD of 3–4 independent replicates

Compound	IC50 ([1]; Homo sapiens, SW480, 72 h)	IC50 ([3]; Homo sapiens, A549, 72 h)	other results
COc1cccc2c1C(=O)c1c(O)c3c(c(O)c1C2=O)C[C@@](O)(C(=O)CO)C[C@@H]3O[C@H]1C[C@H](N)[C@H](O)[C@H](C)O1 [Doxorubicin, reference compound]	0.59 ± 0.07 µM	0.46 ± 0.02 µM	IC50 [2]: 0.39 ± 0.06 µM
CCc1ccc(NC(=O)Cn2cc(Cn3c(-c4cc(OC)c(OC)c(OC)c4)nc4ccccc43)nn2)cc1 [Compound 9l, N-(4-Ethylphenyl)-2-(4-((2-(3,4,5-trimethoxyphenyl)-1H-benzo[d]imidazol-1-yl)methyl)-1H-1,2,3-triazol-1-yl)acetamide]	65.3 ± 1 µM	50.3 ± 6.7 µM	
COc1cc(-c2nc3ccccc3n2Cc2cn(CC(=O)Nc3ccccc3)nn2)cc(OC)c1OC [Compound 9b, N-Phenyl-2-(4-((2-(3,4,5-trimethoxyphenyl)-1H-benzo[d]imidazol-1-yl)methyl)-1H-1,2,3-triazol-1-yl)acetamide]	158 ± 7.8 µM	114 ± 5 µM	
COc1cc(-c2nc3ccc(C)cc3[nH]2)cc(OC)c1OC [Compound I, 6-methyl-2-(3,4,5-trimethoxyphenyl)-1H-benzo[d]imidazole]			IC50 (A549 cells [4]): 39.4 µM
N-(2-Nitrophenyl)-2-(4-((2-(3,4,5-trimethoxyphenyl)-1H-benzo[d]imidazol-1-yl)methyl)-1H-1,2,3-triazol-1-yl)acetamide [Compound 9c]			IC50 [1, 7]: 22.5 ± 3.9 µM; IC50 [3, 7]: 23.5 ± 3.6 µM
COc1cc(-c2nc3ccccc3n2Cc2cn(CC(=O)Nc3ccc(C)cc3)nn2)cc(OC)c1OC [Compound 9a, N-(p-Tolyl)-2-(4-((2-(3,4,5-trimethoxyphenyl)-1H-benzo[d]imidazol-1-yl)methyl)-1H-1,2,3-triazol-1-yl)acetamide]	77.2 ± 3.2 µM	67.4 ± 3.4 µM	
COc1ccc(NC(=O)Cn2cc(Cn3c(-c4cc(OC)c(OC)c(OC)c4)nc4ccccc43)nn2)c(OC)c1 [Compound 9f, N-(2,4-Dimethoxyphenyl)-2-(4-((2-(3,4,5-trimethoxyphenyl)-1H-benzo[d]imidazol-1-yl)methyl)-1H-1,2,3-triazol-1-yl)acetamide]	19.7 ± 2.7 µM	16.1 ± 1.1 µM	changes in the number of cells in the cell cycle phases compared to control (A549 cells [5]; 24 h): not significant; number of cells in the G2/M phase (A549 cells [5]; 48 h, non-significant decrease): 12.05%; number of cells in the S phase (A549 cells [5]; 48 h, p < 0.001 vs control): 33.04%; number of cells in the G0/G1 phase (A549 cells [5]; 48 h, p < 0.01 vs control): 54.91%; rate of early apoptosis (Q3) (A549 cells [6]; 24 h): 3.79%; rate of late apoptosis (Q2) (A549 cells [6]; 24 h): 1.63%; rate of early apoptosis (Q3) (A549 cells [6]; 48 h): 12.2%; rate of late apoptosis (Q2) (A549 cells [6]; 48 h): 4.01%; IC50 [2]: 121 ± 6.7 µM
N.N.[Cl][Pt][Cl] [Cisplatin, reference compound]			IC50 [3, 7]: 7.4 ± 1.6 µM
COc1ccc(NC(=O)Cn2cc(Cn3c(-c4cc(OC)c(OC)c(OC)c4)nc4ccccc43)nn2)cc1 [Compound 9j, N-(4-Methoxyphenyl)-2-(4-((2-(3,4,5-trimethoxyphenyl)-1H-benzo[d]imidazol-1-yl)methyl)-1H-1,2,3-triazol-1-yl)acetamide]	68.1 ± 2.2 µM	57.6 ± 5.7 µM	
COc1cc(-c2nc3ccccc3n2Cc2cn(CC(=O)Nc3cccc(C)c3C)nn2)cc(OC)c1OC [Compound 9k, N-(2,3-Dimethylphenyl)-2-(4-((2-(3,4,5-trimethoxyphenyl)-1H-benzo[d]imidazol-1-yl)methyl)-1H-1,2,3-triazol-1-yl)acetamide]	53.5 ± 6.4 µM	37.9 ± 0.14 µM	
COc1cc(-c2nc3ccccc3n2Cc2cn(CC(=O)Nc3ccccc3[N+](=O)[O-])nn2)cc(OC)c1OC [Compound 9h, N-(2-Nitrophenyl)-2-(4-((2-(3,4,5-trimethoxyphenyl)-1H-benzo[d]imidazol-1-yl)methyl)-1H-1,2,3-triazol-1-yl)acetamide]	43.8 ± 2.5 µM	32.5 ± 4.2 µM	
COc1cc(-c2nc3ccccc3n2Cc2cn(CC(=O)Nc3ccccc3F)nn2)cc(OC)c1OC [Compound 9o, N-(2-Fluorophenyl)-2-(4-((2-(3,4,5-trimethoxyphenyl)-1H-benzo[d]imidazol-1-yl)methyl)-1H-1,2,3-triazol-1-yl)acetamide]	62.4 ± 3.7 µM	48.9 ± 2.2 µM	
COc1cc(-c2nc3ccccc3n2Cc2cn(CC(=O)Nc3ccc(C)cc3C)nn2)cc(OC)c1OC [Compound 9i, N-(2,4-Dimethylphenyl)-2-(4-((2-(3,4,5-trimethoxyphenyl)-1H-benzo[d]imidazol-1-yl)methyl)-1H-1,2,3-triazol-1-yl)acetamide]	51.5 ± 4.6 µM	29.3 ± 6.6 µM	
COc1cc(-c2nc3ccccc3n2Cc2cn(CC(=O)Nc3cccc(Cl)c3)nn2)cc(OC)c1OC [Compound 9n, N-(3-Chlorophenyl)-2-(4-((2-(3,4,5-trimethoxyphenyl)-1H-benzo[d]imidazol-1-yl)methyl)-1H-1,2,3-triazol-1-yl)acetamide]	34.3 ± 3.1 µM	20.3 ± 2 µM	IC50 [2]: 124.2 ± 0.4 µM
COc1cc(-c2nc3ccccc3n2Cc2cn(CC(=O)Nc3ccc(Cl)cc3Cl)nn2)cc(OC)c1OC [Compound 9g, N-(2,4-Dichlorophenyl)-2-(4-((2-(3,4,5-trimethoxyphenyl)-1H-benzo[d]imidazol-1-yl)methyl)-1H-1,2,3-triazol-1-yl)acetamide]	64.5 ± 3.3 µM	31.5 ± 4.2 µM	
COc1cc(-c2nc3ccccc3n2Cc2cn(CC(=O)Nc3ccc(Br)cc3)nn2)cc(OC)c1OC [Compound 9d, N-(4-Bromophenyl)-2-(4-((2-(3,4,5-trimethoxyphenyl)-1H-benzo[d]imidazol-1-yl)methyl)-1H-1,2,3-triazol-1-yl)acetamide]	> 200 µM	> 200 µM	
COc1cc(-c2nc3ccccc3n2Cc2cn(CC(=O)NCc3ccccc3)nn2)cc(OC)c1OC [Compound 9m, N-Benzyl-2-(4-((2-(3,4,5-trimethoxyphenyl)-1H-benzo[d]imidazol-1-yl)methyl)-1H-1,2,3-triazol-1-yl)acetamide]	72.3 ± 5.3 µM	47.9 ± 2.7 µM	
COc1cc(-c2nc3ccccc3n2Cc2cn(CC(=O)Nc3ccccc3Cl)nn2)cc(OC)c1OC [Compound 9e, N-(2-Chlorophenyl)-2-(4-((2-(3,4,5-trimethoxyphenyl)-1H-benzo[d]imidazol-1-yl)methyl)-1H-1,2,3-triazol-1-yl)acetamide]	30.4 ± 3.6 µM	22.2 ± 4 µM	IC50 [2]: 105 ± 7.1 µM
